Results taken from ChEMBL document CHEMBL1126775, “A pharmacological, crystallographic, and quantum chemical study of new inotropic agents” (J Med Chem, 1993).
“And” between values parts separate entries of the source, which are not always exact repeats. Equal values may be shown once.

Columns and labels:
[1] = species on record: Cavia porcellus; experiment: Inotropic response in electrically driven left atrium from reserpine-treated guinea pig with VER (10 e-7) at the concentration of 2 x 10 e-3 M; type: functional, Cardiac atrium
Outline: (§1)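 Left atrium from reserpine-treated guinea pigs (2 mg/kg ip, 48 and 24 h prior; tyramine 2 μg/mL check), paced at 1.5 Hz with 3-ms pulses. Verapamil 0.1 μM added 10 min before cumulative agent additions (5 min each), after 90 min equilibration. Isometric developed tension as % increase over control; seven assays from seven experiments.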

[2] = species on record: Cavia porcellus; experiment: Inotropic effect in electrically driven left atrium from reserpine-treated guinea pig without 8-phenyl theophylline at the concentration of 5 x 10 e-4 M; type: functional, Cardiac atrium
Outline: (§2)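 Paced left atrium from reserpine-pretreated, tyramine-unresponsive guinea pigs (0.5 g load, 1.5 Hz, 3-ms pulses). Cumulative additions of agent, 5 min each, with no 8-phenyltheophylline present. Developed tension as % increase over control. Mean ± SEM of six assays from six experiments; Student's t test against the 8-phenyltheophylline-treated preparations.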

[3] = species on record: Cavia porcellus; experiment: Inotropic response in electrically driven left atrium from reserpine-treated guinea pig with VER (10 e-7) at the concentration of 10 e-5 M; type: functional, Cardiac atrium; outline: as §1
[4] = species on record: Cavia porcellus; experiment: Inotropic effect in electrically driven left atrium from reserpine-treated guinea pig without 8-phenyl theophylline at the concentration of 5 x 10 e-5 M; type: functional, Cardiac atrium; outline: as §2
[5] = species on record: Cavia porcellus; experiment: Inotropic response in electrically driven left atrium from reserpine-treated guinea pig without VER at the concentration of 5 x 10 e-4 M; type: functional, Cardiac atrium
Outline: (§3)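 Control arm without verapamil: left atrium from reserpinized guinea pigs (2 mg/kg ip, 48 and 24 h before), tyramine-unresponsive, paced at 1.5 Hz (3-ms pulses). Agents added cumulatively after 90 min equilibration, recorded 5 min each. Isometric developed tension as % increase over control; seven assays from seven experiments.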

[6] = species on record: Cavia porcellus; experiment: Inotropic response in electrically driven left atrium from reserpine-treated guinea pig with VER (10 e-7) at the concentration of 10 e-3 M; type: functional, Cardiac atrium; outline: as §1
[7] = species on record: Cavia porcellus; experiment: Effect on contractile force of spontaneously beating atria from reserpine treated guinea pigs at the concentration of 5x 10 e-4 M; type: functional
[8] = species on record: Cavia porcellus; experiment: Effect on contractile force of spontaneously beating atria from reserpine treated guinea pigs at the concentration of 10 e-4 M; type: functional
[9] = species on record: Cavia porcellus; experiment: Inotropic effect in electrically driven left atrium from reserpine-treated guinea pig at the concentration of 5 x 10 e-4 M; type: functional, Cardiac atrium
Outline: (§4)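 Atria from reserpine-pretreated guinea pigs (2 mg/kg ip, 48 and 24 h), tyramine-unresponsive only. Left atrium loaded 0.5 g, paced at 1.5 Hz with 3-ms square pulses at 10–20% above threshold. Equilibrated 90 min. Agents added cumulatively, 5 min per concentration. Isometric developed tension expressed as % increase over control.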

[10] = species on record: Cavia porcellus; experiment: Inotropic response in electrically driven left atrium from reserpine-treated guinea pig without VER at the concentration of 2 x 10 e-3 M; type: functional, Cardiac atrium; outline: as §3
[11] = species on record: Cavia porcellus; experiment: Inotropic effect in electrically driven left atrium from reserpine-treated guinea pig at the concentration of 10 e-5 M; type: functional, Cardiac atrium; outline: as §4
[12] = species on record: Cavia porcellus; experiment: Inotropic response in electrically driven left atrium from reserpine-treated guinea pig with ADA (2 units/ml) at the concentration of 5 x 10 e-5 M; type: functional, Cardiac atrium
Outline: (§5)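 Reserpinized guinea pigs (2 mg/kg ip, 48 and 24 h before death), tyramine-unresponsive atria. Electrically driven left atrium (1.5 Hz, 3-ms pulses, 0.5 g load) preincubated 20 min with adenosine deaminase after 90 min equilibration. Agents added cumulatively, 5 min per concentration. Developed tension recorded isometrically, % increase over control or % inhibition; six assays from six experiments, Student's t test.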

[13] = species on record: Cavia porcellus; experiment: Inotropic response in electrically driven left atrium from reserpine-treated guinea pig without ADA at the concentration of 10 e-3 M; type: functional, Cardiac atrium
Outline: (§6)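 Control arm: electrically driven left atrium (1.5 Hz, 3-ms pulses, 0.5 g load) from guinea pigs given reserpine 2 mg/kg ip at 48 and 24 h, tyramine-unresponsive; no adenosine deaminase. Cumulative additions after 90 min equilibration, 5 min per concentration. Isometric developed tension, % over control; six assays from six experiments.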

[14] = species on record: Cavia porcellus; experiment: Inotropic response in electrically driven left atrium from reserpine-treated guinea pig with ADA (2 units/ml) at the concentration of 5 x 10 e-4 M; type: functional, Cardiac atrium; outline: as §5
[15] = species on record: Cavia porcellus; experiment: Effect on contractile force of spontaneously beating atria from reserpine treated guinea pigs at the concentration of 10 e-3 M; type: functional
[16] = species on record: Cavia porcellus; experiment: Inotropic effect in electrically driven left atrium from reserpine-treated guinea pig at the concentration of 10 e-4 M; type: functional, Cardiac atrium; outline: as §4
[17] = species on record: Cavia porcellus; experiment: Inotropic response in electrically driven left atrium from reserpine-treated guinea pig without VER at the concentration of 5 x 10 e-5 M; type: functional, Cardiac atrium; outline: as §3
[18] = species on record: Cavia porcellus; experiment: Inotropic effect in electrically driven left atrium from reserpine-treated guinea pig without 8-phenyl theophylline at the concentration of 2 x 10 e-3 M; type: functional, Cardiac atrium; outline: as §2
[19] = species on record: Cavia porcellus; experiment: Inotropic response in electrically driven left atrium from reserpine-treated guinea pig without VER at the concentration of 10 e-4 M; type: functional, Cardiac atrium; outline: as §3
[20] = species on record: Cavia porcellus; experiment: Effect on frequency rate of spontaneously beating atria from reserpine treated guinea pigs at the concentration of 2 x 10 e-3 M; type: functional
[21] = species on record: Cavia porcellus; experiment: Inotropic response in electrically driven left atrium from reserpine-treated guinea pig with VER (10 e-7) at the concentration of 10 e-4 M; type: functional, Cardiac atrium; outline: as §1
[22] = species on record: Cavia porcellus; experiment: Inotropic effect in electrically driven left atrium from reserpine-treated guinea pig without 8-phenyl theophylline at the concentration of 10 e-4 M; type: functional, Cardiac atrium; outline: as §2
[23] = species on record: Cavia porcellus; experiment: Inotropic response in electrically driven left atrium from reserpine-treated guinea pig without ADA at the concentration of 5 x 10 e-5 M; type: functional, Cardiac atrium; outline: as §6
[24] = species on record: Cavia porcellus; experiment: Inotropic effect in electrically driven left atrium from reserpine-treated guinea pig at the concentration of 2 x 10 e-3 M; type: functional, Cardiac atrium; outline: as §4
[25] = species on record: Cavia porcellus; experiment: Inotropic response in electrically driven left atrium from reserpine-treated guinea pig with ADA (2 units/ml) at the concentration of 10 e-3 M; type: functional, Cardiac atrium; outline: as §5
[26] = species on record: Cavia porcellus; experiment: Inotropic response in electrically driven left atrium from reserpine-treated guinea pig without ADA at the concentration of 10 e-4 M; type: functional, Cardiac atrium; outline: as §6
[27] = species on record: Cavia porcellus; experiment: Effect on frequency rate of spontaneously beating atria from reserpine treated guinea pigs at the concentration of 5 x 10 e-4 M; type: functional
[28] = species on record: Cavia porcellus; experiment: Inotropic effect in electrically driven left atrium from reserpine-treated guinea pig without 8-phenyl theophylline at the concentration of 10 e-3 M; type: functional, Cardiac atrium; outline: as §2
[29] = species on record: Cavia porcellus; experiment: Inotropic effect in electrically driven left atrium from reserpine-treated guinea pig at the concentration of 5 x 10 e-5 M; type: functional, Cardiac atrium; outline: as §4
[30] = species on record: Cavia porcellus; experiment: Effect on contractile force of spontaneously beating atria from reserpine treated guinea pigs at the concentration of 5x 10 e-5 M; type: functional
[31] = species on record: Cavia porcellus; experiment: Effect on frequency rate of spontaneously beating atria from reserpine treated guinea pigs at the concentration of 10 e-4 M; type: functional
[32] = species on record: Cavia porcellus; experiment: Inotropic response in electrically driven left atrium from reserpine-treated guinea pig without VER at the concentration of 10 e-3 M; type: functional, Cardiac atrium; outline: as §3
[33] = species on record: Cavia porcellus; experiment: Effect on frequency rate of spontaneously beating atria from reserpine treated guinea pigs at the concentration of 10 e-5 M; type: functional
[34] = species on record: Cavia porcellus; experiment: Inotropic response in electrically driven left atrium from reserpine-treated guinea pig with ADA (2 units/ml) at the concentration of 10 e-4 M; type: functional, Cardiac atrium; outline: as §5
[35] = species on record: Cavia porcellus; experiment: Inotropic response in electrically driven left atrium from reserpine-treated guinea pig with VER (10 e-7) at the concentration of 5 x 10 e-4 M; type: functional, Cardiac atrium; outline: as §1
[36] = species on record: Cavia porcellus; experiment: Inotropic response in electrically driven left atrium from reserpine-treated guinea pig with ADA (2 units/ml) at the concentration of 2 x 10 e-3 M; type: functional, Cardiac atrium; outline: as §5

Structure (SMILES)	Increase [1]	Increase [2]	Increase [3]	Increase [4]	Increase [5]	Increase [6]	Increase [7]	Increase [8]	Increase [9]	Increase [10]	Increase [11]	Increase [12]	Increase [13]	Increase [14]	Increase [15]	Increase [16]	Increase [17]	Increase [18]	Increase [19]	Increase [20]	also measured
CC1CC(=O)c2ccc(O)nc2C1 (configuration not stated)	43.8%	38.88%	-0.32%	18.83%	31.4%	23.78%	39.48%	28.89%	37.23%	75.51%	6.31%	5.52%	46.19%	14.35%	46.09%	26.62%	11.6%	87.6%	17.96%	26.44%	Increase [21]: 2.43%; Increase [22]: 24.77%; Increase [23]: 25%; Increase [24]: 93.66%; Increase [25]: 20.63%; Increase [26]: 27.6%; Increase [27]: 13.45%; Increase [28]: 56.72%; Increase [29]: 19.17%; Increase [30]: 18.88%; Increase [31]: 3.29%; Increase [32]: 45.89%; Increase [33]: 2.63% and 3.21%; Increase [34]: 9.12%; Increase [35]: 14.7%; Increase [36]: 39.98%
CC(=O)c1cc(C#N)c(O)nc1C	88.84%	48.18%	12.63%	17.81%	62.96%	66.4%	57.22%	35.57%	48.67%	94.47%	12.64%	8.32%	42.05%	20.37%	65.35%	38.06%	28.29%	62.73%	37.34%	22.98%	Increase [21]: 28.47%; Increase [22]: 28.87%; Increase [23]: 13.32%; Increase [24]: 67.13%; Increase [25]: 37.93%; Increase [26]: 12.61%; Increase [27]: 11.61%; Increase [28]: 56.71%; Increase [29]: 25.17%; Increase [30]: 27.64%; Increase [31]: 6.62%; Increase [32]: 77.46%; Increase [33]: 0.23% and 1.35%; Increase [34]: 10.08%; Increase [35]: 55.47%; Increase [36]: 80.21%
